From ChEMBL document CHEMBL2321793, “Discovery of a novel broad-spectrum antifungal agent derived from albaconazole” (ACS Med Chem Lett, 2013)
Converted amounts (≈) assume the structure as drawn.

Key:
[1] = test system: Pichia kudriavzevii; test: Antifungal activity against Candida krusei CAKR7 after 24 hrs by spectrofluorometric analysis; assay type: functional; conditions: CAKR7, 24 h
[2] = test system: Candida albicans; test: Antifungal activity against fluconazole-susceptible Candida albicans CAAL97 after 24 hrs by spectrofluorometric analysis; assay type: functional; conditions: CAAL97, 24 h
[3] = test system: Candida parapsilosis; test: Antifungal activity against acquired-resistant Candida parapsilosis CAPA2 after 24 hrs by spectrofluorometric analysis; assay type: functional; conditions: Lodderomyces parapsilosis, CAPA2, 24 h
[4] = test system: Candida albicans; test: Antifungal activity against fluconazole-resistant Candida albicans DSY292 after 24 hrs by spectrofluorometric analysis; assay type: functional; conditions: DSY292, 24 h
[5] = test system: Pichia kudriavzevii; test: Antifungal activity against Candida krusei CAKR8 after 24 hrs by spectrofluorometric analysis; assay type: functional; conditions: CAKR8, 24 h
[6] = test system: Candida parapsilosis; test: Antifungal activity against acquired-resistant Candida parapsilosis CAPA1 after 24 hrs by spectrofluorometric analysis; assay type: functional; conditions: Lodderomyces parapsilosis, CAPA1, 24 h
[7] = test system: Nakaseomyces glabratus; test: Antifungal activity against Candida glabrata CAGL2 after 24 hrs by spectrofluorometric analysis; assay type: functional; conditions: CAGL2, 24 h
[8] = test system: Aspergillus fumigatus; test: Antifungal activity against Aspergillus fumigatus ASFU7 after 48 hrs by M38 method; assay type: functional; conditions: ASFU7, 48 h
[9] = test system: Candida albicans; test: Antifungal activity against fluconazole-resistant Candida albicans DSY735 after 24 hrs by spectrofluorometric analysis; assay type: functional; conditions: DSY735, 24 h
[10] = test system: Candida albicans; test: Antifungal activity against fluconazole-susceptible Candida albicans CAAL93 after 24 hrs by spectrofluorometric analysis; assay type: functional; conditions: CAAL93, 24 h
[11] = biological target: T1, Lanosterol 14-alpha demethylase (Candida albicans (strain SC5314 / ATCC MYA-2876) (Yeast), UniProt P10613); test: Inhibition of CYP51 in fluconazole-susceptible Candida albicans CAAL93 assessed as 14-methyfecosterol level at 4.5 ng/mL after 2 hrs; design: scale not given: the % may be the effect or the level left
[12] = biological target: T1, Lanosterol 14-alpha demethylase; test: Inhibition of CYP51 in fluconazole-susceptible Candida albicans CAAL93 assessed as 14-methylepisterol level at 4.5 ng/mL after 2 hrs; design: scale not given: the % may be the effect or the level left
[13] = test system: Aspergillus fumigatus; test: Antifungal activity against Aspergillus fumigatus ASFU17 after 48 hrs by M38 method; assay type: functional; conditions: ASFU17, 48 h
[14] = test system: Rhizomucor miehei; test: Antifungal activity against Rhizomucor miehei RHMI1 after 48 hrs by broth microdilution test
[15] = test system: Candida albicans; test: Antifungal activity against fluconazole-susceptible Candida albicans CAAL93 infected in Swiss mouse assessed as host survival at 15 mg/kg, po qd for 5 days measured after 13 days; assay type: functional
Outline: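 Transiently neutropenic Swiss mice were infected intravenously with C. albicans CAAL93 blastoconidia. Oral dosing began 1 h post-infection at 15 mg/kg body weight, in 5% DMSO, once daily for 5 consecutive days. Controls received 100 μL 0.9% saline with 5% DMSO. The read-out was survival rate on day 13 after infection, compared by log-rank test.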

[16] = test system: Aspergillus fumigatus; test: Antifungal activity against Aspergillus fumigatus ASFU20 after 48 hrs by M38 method; assay type: functional; conditions: ASFU20, 48 h
[17] = biological target: T1, Lanosterol 14-alpha demethylase; test: Inhibition of CYP51 in fluconazole-susceptible Candida albicans CAAL93 assessed as ergosterol level after 2 hrs
[18] = biological target: T1, Lanosterol 14-alpha demethylase; test: Inhibition of CYP51 in fluconazole-susceptible Candida albicans CAAL93 assessed as 14-methylepisterol level at 22 ng/mL after 2 hrs; design: scale not given: the % may be the effect or the level left
[19] = biological target: T1, Lanosterol 14-alpha demethylase; test: Inhibition of CYP51 in fluconazole-susceptible Candida albicans CAAL93 assessed as 14-methyl-3,6-diol level at 22 ng/mL after 2 hrs; design: scale not given: the % may be the effect or the level left
[20] = test system: Aspergillus fumigatus; test: Antifungal activity against Aspergillus fumigatus ASFU23 after 48 hrs by M38 method; assay type: functional; conditions: ASFU23, 48 h
[21] = biological target: T1, Lanosterol 14-alpha demethylase; test: Inhibition of CYP51 in fluconazole-susceptible Candida albicans CAAL93 assessed as ergosterol level at 4.5 ng/mL after 2 hrs; design: scale not given: the % may be the effect or the level left
[22] = biological target: T1, Lanosterol 14-alpha demethylase; test: Inhibition of CYP51 in fluconazole-susceptible Candida albicans CAAL93 assessed as lanosterol level at 4.5 ng/mL after 2 hrs; design: scale not given: the % may be the effect or the level left
[23] = test system: Aspergillus fumigatus; test: Antifungal activity against Aspergillus fumigatus ASFU19 after 48 hrs by M38 method; assay type: functional; conditions: ASFU19, 48 h
[24] = biological target: T1, Lanosterol 14-alpha demethylase; test: Inhibition of CYP51 in fluconazole-susceptible Candida albicans CAAL93 assessed as lanosterol level at 22 ng/mL after 2 hrs; design: scale not given: the % may be the effect or the level left
[25] = biological target: T1, Lanosterol 14-alpha demethylase; test: Inhibition of CYP51 in fluconazole-susceptible Candida albicans CAAL93 assessed as eburicol level at 4.5 ng/mL after 2 hrs; design: scale not given: the % may be the effect or the level left
[26] = biological target: T1, Lanosterol 14-alpha demethylase; test: Inhibition of CYP51 in fluconazole-susceptible Candida albicans CAAL93 assessed as ergosterol level at 22 ng/mL after 2 hrs; design: scale not given: the % may be the effect or the level left
[27] = test system: Aspergillus fumigatus; test: Antifungal activity against Aspergillus fumigatus ASFU13 after 48 hrs by M38 method; assay type: functional; conditions: ASFU13, 48 h
[28] = biological target: T1, Lanosterol 14-alpha demethylase; test: Inhibition of CYP51 in fluconazole-susceptible Candida albicans CAAL93 assessed as 14-methyfecosterol level at 22 ng/mL after 2 hrs; design: scale not given: the % may be the effect or the level left
[29] = Antifungal activity against Rhizomucor pusillus RHPU1 after 48 hrs by broth microdilution test; assay type: functional
[30] = biological target: T1, Lanosterol 14-alpha demethylase; test: Inhibition of CYP51 in fluconazole-susceptible Candida albicans CAAL93 assessed as episterol level at 4.5 ng/mL after 2 hrs; design: scale not given: the % may be the effect or the level left
[31] = biological target: T1, Lanosterol 14-alpha demethylase; test: Inhibition of CYP51 in fluconazole-susceptible Candida albicans CAAL93 assessed as zymosterol level at 4.5 ng/mL after 2 hrs; design: scale not given: the % may be the effect or the level left
[32] = biological target: T1, Lanosterol 14-alpha demethylase; test: Inhibition of CYP51 in fluconazole-susceptible Candida albicans CAAL93 assessed as eburicol level at 22 ng/mL after 2 hrs; design: scale not given: the % may be the effect or the level left
[33] = Antifungal activity against Scedosporium sp. SCSP1 after 48 hrs by broth microdilution test; assay type: functional

T1 sequence (P10613 whole entry): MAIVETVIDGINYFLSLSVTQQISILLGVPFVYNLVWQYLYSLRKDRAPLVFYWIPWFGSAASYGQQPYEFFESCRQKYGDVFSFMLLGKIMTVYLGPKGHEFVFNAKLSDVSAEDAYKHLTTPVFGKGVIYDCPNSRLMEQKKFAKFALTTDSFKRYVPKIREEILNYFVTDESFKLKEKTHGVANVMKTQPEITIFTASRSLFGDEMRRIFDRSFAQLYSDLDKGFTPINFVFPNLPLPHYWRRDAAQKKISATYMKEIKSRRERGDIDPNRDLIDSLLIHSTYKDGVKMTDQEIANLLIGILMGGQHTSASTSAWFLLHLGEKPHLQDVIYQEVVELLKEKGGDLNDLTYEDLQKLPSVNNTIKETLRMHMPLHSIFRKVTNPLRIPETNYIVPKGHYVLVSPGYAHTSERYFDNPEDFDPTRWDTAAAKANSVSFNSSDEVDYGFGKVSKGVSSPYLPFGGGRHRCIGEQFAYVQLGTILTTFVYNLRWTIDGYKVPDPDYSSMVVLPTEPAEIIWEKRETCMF

SMILES | MIC [1] [µg/mL] | MIC [2] [ng/mL] | MIC [3] [µg/mL] | MIC [4] [µg/mL] | MIC [5] [µg/mL] | MIC [6] [µg/mL] | MIC [7] [µg/mL] | MIC [8] [µg/mL] | MIC [9] [µg/mL] | MIC [10] [ng/mL] | MIC [13] [µg/mL] | MIC [14] [µg/mL] | MIC [16] [µg/mL] | MIC [20] [µg/mL] | MIC [23] [µg/mL] | MIC [27] [µg/mL] | MIC [29] [µg/mL] | MIC [33] [µg/mL] | further results
C[C@@H](n1cnc2ccc3ncsc3c2c1=O)[C@](O)(Cn1cncn1)c1ccc(F)cc1F | 5 (≈ 11 µM) | < 1 | < 0.001 | 5 (≈ 11 µM) | 2.5 (≈ 5.5 µM) | 0.006 (≈ 0.0132 µM) | 0.095 (≈ 0.209 µM) | > 43 | 1.43 (≈ 3.15 µM) | 3 (≈ 0.0066 µM) | – | – | – | – | – | – | – | – | –
C[C@@H](n1cnc2cc3scnc3cc2c1=O)[C@](O)(Cn1cncn1)c1ccc(F)cc1F | 0.182 (≈ 0.4 µM) | < 1 | 0.127 (≈ 0.279 µM) | 0.94 (≈ 2.07 µM) | < 0.005 | 0.013 (≈ 0.0286 µM) | 0.068 (≈ 0.15 µM) | 0.28 (≈ 0.616 µM) | 0.118 (≈ 0.26 µM) | 11 (≈ 0.0242 µM) | 2.2 (≈ 4.84 µM) | 2 (≈ 4.4 µM) | 4.5 (≈ 9.9 µM) | 0.27 (≈ 0.594 µM) | 2.1 (≈ 4.62 µM) | 3.1 (≈ 6.82 µM) | 1 (≈ 2.2 µM) | 1 (≈ 2.2 µM) | Activity [11]: 3.8%; Activity [12]: 5.9%; survival at 15 mg/kg [15]: 75%; inhibition (INH) [17]: Dose-dependent effect; Activity [18]: 15.7%; Activity [19]: 5.4%; Activity [21]: 51.1%; Activity [22]: 29.9%; Activity [24]: 41.6%; Activity [25]: 4.4%; Activity [26]: 5.4%; Activity [28]: 11.4%; Activity [30]: 2.9%; Activity [31]: 2%; Activity [32]: 20.4%
C[C@@H](n1cnc2cc(Cl)ccc2c1=O)[C@](O)(Cn1cncn1)c1ccc(F)cc1F [ALBACONAZOLE] | 0.022 (≈ 0.0509 µM) | < 1 | 0.011 (≈ 0.0255 µM) | < 0.043 | 0.005 (≈ 0.0116 µM) | 0.018 (≈ 0.0417 µM) | 0.065 (≈ 0.151 µM) | 0.23 (≈ 0.533 µM) | 0.063 (≈ 0.146 µM) | 3 (≈ 0.00695 µM) | 2.1 (≈ 4.86 µM) | 1 (≈ 2.32 µM) | 1.2 (≈ 2.78 µM) | 0.22 (≈ 0.509 µM) | 2 (≈ 4.63 µM) | 1.1 (≈ 2.55 µM) | 0.5 (≈ 1.16 µM) | 0.5 (≈ 1.16 µM) | –
OC(Cn1cncn1)(Cn1cncn1)c1ccc(F)cc1F [FLUCONAZOLE] | > 30 | 18 (≈ 0.0588 µM) | > 30 | 21 (≈ 68.6 µM) | 12.9 (≈ 42.1 µM) | > 30 | 7.7 (≈ 25.1 µM) | – | 11 (≈ 35.9 µM) | 62 (≈ 0.202 µM) | – | – | – | – | – | – | – | – | –
CCC(C)n1ncn(-c2ccc(N3CCN(c4ccc(OCC5COC(Cn6cncn6)(c6ccc(Cl)cc6Cl)O5)cc4)CC3)cc2)c1=O (centres undefined) [ITRACONAZOLE] | – | – | – | – | – | – | – | 0.42 (≈ 0.595 µM) | – | – | > 71 | – | > 71 | > 71 | > 71 | > 71 | – | – | –
C[C@@H](c1ncncc1F)[C@](O)(Cn1cncn1)c1ccc(F)cc1F [VORICONAZOLE] | 0.549 (≈ 1.57 µM) | < 3 | 0.905 (≈ 2.59 µM) | 1.1 (≈ 3.15 µM) | < 0.003 | 0.925 (≈ 2.65 µM) | 0.061 (≈ 0.175 µM) | 0.15 (≈ 0.429 µM) | 0.101 (≈ 0.289 µM) | 5 (≈ 0.0143 µM) | 0.25 (≈ 0.716 µM) | 8 (≈ 22.9 µM) | < 0.35 | 0.18 (≈ 0.515 µM) | 3 (≈ 8.59 µM) | < 0.35 | 2 (≈ 5.73 µM) | 0.125 (≈ 0.358 µM) | –
